Source: ChEMBL document CHEMBL3525942, “Disposition and metabolism of [14C]SB-649868, an orexin 1 and 2 receptor antagonist, in humans” (Drug Metab Dispos, 2011)

Experiments:
[1] = Drug level in human urine treated with [14C]SB-649868 at 30 mg, po single dose after 0 to 72 hrs by HPLC-MSn analysis; conditions: in vivo, 0-72 h
Plasma [2] = test: Drug level in human plasma assessed as radioactivity treated with [14C]SB-649868 at 30 mg, po single dose after 3 hrs by HPLC-MSn analysis; format: ADME, organism-based; parameters: dosed compound name [14C]SB-649868; conditions: in vivo
In short: (§1)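 Plasma taken 3, 12, 24 and 48 h after one oral 30 mg [14C] dose, extracted, and run on radio-HPLC: C8 column, 45 mM ammonium acetate pH 3.8 and acetonitrile gradient, 1 ml/min. Fractions collected into scintillant plates and counted 5 min. Extraction recovery measured; data corrected when recovery was <85%. Values are % of plasma radioactivity, BQL 1%; n=7 at 3 and 12 h.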

Plasma [3] = test: Drug level in human plasma assessed as radioactivity treated with [14C]SB-649868 at 30 mg, po single dose after 12 hrs by HPLC-MSn analysis; format: ADME, organism-based; parameters: dosed compound name [14C]SB-649868; conditions: in vivo
In short: as §1

Plasma [4] = test: Drug level in human plasma assessed as radioactivity treated with [14C]SB-649868 at 30 mg, po single dose after 24 hrs by HPLC-MSn analysis; format: ADME, organism-based; parameters: dosed compound name [14C]SB-649868; conditions: in vivo
In short: as §1

Plasma [5] = test: Drug level in human plasma assessed as radioactivity treated with [14C]SB-649868 at 30 mg, po single dose after 48 hrs by HPLC-MSn analysis; format: ADME, organism-based; parameters: dosed compound name [14C]SB-649868; conditions: in vivo
In short: as §1

[6] = Drug level in human feces treated with [14C]SB-649868 at 30 mg, po single dose by HPLC-MSn analysis; conditions: in vivo
Homo sapiens [7] = test: AUC (0 to infinity) in human plasma treated with [14C]SB-649868 at 30 mg, po single dose; format: ADME, organism-based; parameters: dosed compound name [14C]SB-649868; conditions: in vivo
In short: (§2)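 Eight healthy men given one oral 30 mg [14C] capsule. Plasma sampled 0.25–96 h. Parent measured in 50 µl plasma after acetonitrile precipitation with deuterated internal standard, by HPLC-MS/MS (positive-ion MRM). Calibration 5–5000 ng/ml, 1/x2 weighted. Noncompartmental analysis: t1/2 = ln2/λz, linear-up/log-down trapezoid AUC, CL/F = Dose/AUC0-inf.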

Homo sapiens [8] = test: Apparent oral clearance in human plasma treated with [14C]SB-649868 at 30 mg, po single dose; format: ADME, organism-based; parameters: dosed compound name [14C]SB-649868; conditions: in vivo
In short: as §2

[9] = Terminal phase half life in human at 10 to 60 mg; format: ADME, organism-based; parameters: dosed compound name [14C]SB-649868; conditions: in vivo, read-out: Compound recovery (converted)
Homo sapiens [10] = test: Cmax in human plasma treated with [14C]SB-649868 at 30 mg, po single dose; format: ADME, organism-based; parameters: dosed compound name [14C]SB-649868; conditions: in vivo
In short: as §2

Plasma [11] = test: Drug recovery in human plasma at 30, po single dose after 48 hrs by HPLC-MSn analysis; format: ADME, organism-based; parameters: dosed compound name [14C]SB-649868
In short: as §1

Homo sapiens [12] = test: AUC (0 to t) in human plasma treated with [14C]SB-649868 at 30 mg, po single dose; format: ADME, organism-based; parameters: dosed compound name [14C]SB-649868; conditions: in vivo
In short: as §2

Homo sapiens [13] = test: Tmax in human plasma treated with [14C]SB-649868 at 30 mg, po single dose; format: ADME, organism-based; parameters: dosed compound name [14C]SB-649868; conditions: in vivo
In short: as §2

[14] = Elimination half life in dog; format: ADME, organism-based, Canis lupus familiaris; parameters: dosed compound name [14C]SB-649868; conditions: in vivo, read-out: Compound recovery
Homo sapiens [15] = test: Apparent half life in human plasma treated with [14C]SB-649868 at 30 mg, po single dose; format: ADME, organism-based; parameters: dosed compound name [14C]SB-649868; conditions: in vivo
In short: as §2

[16] = Elimination half life in rat; format: ADME, organism-based; parameters: dosed compound name [14C]SB-649868; conditions: in vivo, read-out: Compound recovery
Plasma [17] = test: Drug recovery in human plasma at 30, po single dose after 3 hrs by HPLC-MSn analysis; format: ADME, organism-based; parameters: dosed compound name [14C]SB-649868
In short: as §1

Compound recovery [1] | Compound recovery (Plasma [2]) | Compound recovery (Plasma [3]) | Compound recovery (Plasma [4]) | Compound recovery (Plasma [5]) | Compound recovery [6] | Compound recovery (Homo sapiens [7]) | Compound recovery (Homo sapiens [8]) | half-life [9] | Compound recovery (Homo sapiens [10]) | Compound recovery (Plasma [11]) | Compound recovery (Homo sapiens [12]) | Compound recovery (Homo sapiens [13]) | half-life [14] | Compound recovery (Homo sapiens [15]) | half-life [16] | Compound recovery (Plasma [17]) | Structure (SMILES)
0.6% | 1.3% | 1% | 1.9% | 3% | 1.5% | – | – | – | – | – | – | – | – | – | – | – | Cc1nc(C(=O)N2CCCC[C@H]2CN)c(-c2ccc(F)cc2)s1
0.2% | 6% | 16.8% | 19.3% | 15.1% | 2.6% | – | – | – | – | – | – | – | – | – | – | – | Cc1nc(C(=O)N2CCCC[C@H]2CN2C(=O)c3cccc(O)c3CC2O)c(-c2ccc(F)cc2)s1 (stereo not given in full)
1.5% | < 1 | 6.7% | 4.2% | < 1 | 10.3% | – | – | – | – | – | – | – | – | – | – | – | Cc1nc(C(=O)N2CCCC[C@H]2CNC(=O)c2cccc(O)c2CC(=O)O)c(-c2ccc(F)cc2)s1
Below quantification limit | 67.7% | 33.2% | 9.8% | < 1 | Below quantification limit | 8300 ng·h/mL | 3610 mL/h | 2.2 h | 1.2 µg/mL | 34% | 8200 ng·h/mL | 4 h | < 1 h | 4.8 h | < 1 h | 97% | Cc1nc(C(=O)N2CCCC[C@H]2CNC(=O)c2cccc3occc23)c(-c2ccc(F)cc2)s1 [SB-649868]
